According to ChEMBL document CHEMBL4732101, “Novel quinolone-based potent and selective HDAC6 inhibitors: Synthesis, molecular modeling studies and biological investigation” (Eur J Med Chem, 2021):
Calls of active or inactive are those of the source. No cut-off for these calls is given here.

Key:
[1] = Inhibition of HDAC1/2/3/8 in human U-937 cells assessed as increase in H3K9/14 acetylation at 10 uM measured after 12 to 24 hrs by Western blot analysis; format: cell-based; settings: u-937, 10 µM, time 12-24 hrs
Summary of the method: (§1)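 HCT-116 or U937 cells treated at 10 µM for 12 and 24 h. […] Western blot used 40 µg total protein or 5 µg acid-extracted histone. Blots probed for cleaved PARP, acetylated tubulin, H3K9/14ac and Hsp90(AcLys294), normalized to GAPDH or H4. Compared with control cells by one-way ANOVA and Dunnett's test.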

HCT-116 [2] = test: Induction of apoptosis in human HCT-116 cells assessed as increase in PARP cleavage at 10 uM measured after 24 hrs by Western blot analysis; format: functional, cell-based; summary of the method: as §1
[3] = Mutagenicity in Salmonella typhimurium TA98 at 5 to 230 uM measured after 90 mins in presence of rat liver S9 fraction by Ames test; format: toxicity, subcellular; settings: salmonella enterica subsp. enterica serovar typhimurium, s9, 1.5 h, dose 5-230 µM
HCT-116 [4] = test: Cytotoxicity against human HCT-116 cells assessed as reduction in cell viability measured after 48 hrs by MTT assay; format: functional, cell-based; settings: HCT-116, 48 h
Summary of the method: (§2)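 HCT-116 cells grown in DMEM with 10% FBS, 2 mM L-glutamine and antibiotics. 2.5×10^4 cells/well treated in triplicate at 50, 25, 10, 5 and 1 µM for 12, 24 or 48 h. Then MTT 0.5 mg/ml for 3 h, supernatant removed, formazan dissolved in isopropanol, absorbance read at 570 nm. IC50 derived from the concentration series.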

U-937 [5] = test: Cytotoxicity against human U-937 cells assessed as reduction in cell proliferation at 50 uM measured after 48 hrs by MTT assay relative to control; format: functional; design: scale not given: the % may be the effect or the level left
Summary of the method: (§3)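 U937 cells grown in RPMI-1640 with 10% FBS, 2 mM L-glutamine and penicillin-streptomycin. 2.5×10^4 cells/well treated in triplicate at 50, 25, 10, 5 and 1 µM for 12, 24 or 48 h. MTT 0.5 mg/ml added for 3 h, plate centrifuged 5 min at 1200 rpm, crystals dissolved in isopropanol, A570 read. IC50 derived from the concentration series.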

HCT-116 [6] = test: Cytotoxicity against human HCT-116 cells assessed as cell viability measured after 48 hrs by MTT assay relative to control; format: functional; summary of the method: as §2
[7] = molecular target: T1, Protein deacetylase HDAC6 (Homo sapiens) (UniProt Q9UBN7); test: Inhibition of HDAC6 in human U-937 cells assessed as increase in Hsp90(AcLys294) acetylation at 10 uM measured after 12 to 24 hrs by Western blot analysis; format: cell-based; settings: time 12-24 hrs; summary of the method: as §1
T1 sequence (whole entry): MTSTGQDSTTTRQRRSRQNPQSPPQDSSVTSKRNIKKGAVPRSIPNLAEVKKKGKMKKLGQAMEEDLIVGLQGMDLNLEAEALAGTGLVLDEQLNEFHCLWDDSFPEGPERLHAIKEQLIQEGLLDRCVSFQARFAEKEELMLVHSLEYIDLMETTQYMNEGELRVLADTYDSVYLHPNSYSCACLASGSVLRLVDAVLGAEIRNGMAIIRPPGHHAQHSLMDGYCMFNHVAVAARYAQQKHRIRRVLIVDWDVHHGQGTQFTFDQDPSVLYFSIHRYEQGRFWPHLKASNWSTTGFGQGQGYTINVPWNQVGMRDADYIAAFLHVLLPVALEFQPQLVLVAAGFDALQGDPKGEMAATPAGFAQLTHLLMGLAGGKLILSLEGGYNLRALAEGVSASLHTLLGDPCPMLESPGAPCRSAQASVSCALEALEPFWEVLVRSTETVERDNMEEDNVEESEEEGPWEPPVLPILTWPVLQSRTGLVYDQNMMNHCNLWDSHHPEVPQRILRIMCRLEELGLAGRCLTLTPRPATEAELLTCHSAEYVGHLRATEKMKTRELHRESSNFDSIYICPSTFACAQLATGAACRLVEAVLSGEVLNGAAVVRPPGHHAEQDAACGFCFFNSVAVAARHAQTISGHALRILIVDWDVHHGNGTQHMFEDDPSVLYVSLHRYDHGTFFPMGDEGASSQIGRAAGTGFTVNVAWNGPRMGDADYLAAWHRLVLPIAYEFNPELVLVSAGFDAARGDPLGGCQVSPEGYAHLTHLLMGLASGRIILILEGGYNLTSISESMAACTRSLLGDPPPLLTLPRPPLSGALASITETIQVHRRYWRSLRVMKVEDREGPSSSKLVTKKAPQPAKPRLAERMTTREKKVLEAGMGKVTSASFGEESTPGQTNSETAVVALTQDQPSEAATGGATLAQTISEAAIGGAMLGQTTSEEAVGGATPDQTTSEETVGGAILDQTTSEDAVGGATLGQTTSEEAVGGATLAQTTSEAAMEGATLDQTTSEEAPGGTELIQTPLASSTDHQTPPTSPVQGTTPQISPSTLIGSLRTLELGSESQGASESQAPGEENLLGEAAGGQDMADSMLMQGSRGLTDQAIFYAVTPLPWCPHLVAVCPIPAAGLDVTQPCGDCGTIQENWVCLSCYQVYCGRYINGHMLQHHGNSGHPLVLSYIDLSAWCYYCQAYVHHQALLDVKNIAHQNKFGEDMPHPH

[8] = Inhibition of HDAC1/2/3/8 in human HCT-116 cells assessed as increase in H3K9/14 acetylation at 10 uM measured after 12 to 24 hrs by Western blot analysis relative to control; format: cell-based; settings: hct-116, 10 µM, time 12-24 hrs; summary of the method: as §1
[9] = molecular target: T1, Protein deacetylase HDAC6 (Homo sapiens); test: Inhibition of HDAC6 in human U-937 cells assessed as increase in alpha-tubulin acetylation at 10 uM measured after 12 to 24 hrs by Western blot analysis relative to control; format: cell-based; settings: time 12-24 hrs; summary of the method: as §1
U-937 [10] = test: Cytotoxicity against human U-937 cells assessed as reduction in cell viability measured after 48 hrs by MTT assay; format: functional, cell-based; settings: U-937, 48 h; summary of the method: as §3
Histone deacetylase 8 = molecular target: T2, Histone deacetylase 8 (Homo sapiens, UniProt Q9BY41); test: Inhibition of recombinant human HDAC8 using Fluor-de-Lys as substrate measured after 1 hr by fluorescence assay
T2 sequence (Q9BY41 whole entry): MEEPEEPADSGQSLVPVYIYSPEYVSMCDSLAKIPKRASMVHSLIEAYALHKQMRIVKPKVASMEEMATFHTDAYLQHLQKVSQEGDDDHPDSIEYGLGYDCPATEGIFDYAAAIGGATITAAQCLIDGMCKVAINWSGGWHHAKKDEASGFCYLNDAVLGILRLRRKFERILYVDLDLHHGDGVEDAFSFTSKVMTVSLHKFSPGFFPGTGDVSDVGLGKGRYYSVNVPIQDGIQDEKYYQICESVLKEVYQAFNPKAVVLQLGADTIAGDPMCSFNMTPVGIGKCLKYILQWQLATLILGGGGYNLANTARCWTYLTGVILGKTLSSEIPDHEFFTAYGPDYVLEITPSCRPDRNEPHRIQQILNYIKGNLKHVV

[11] = Mutagenicity in Salmonella typhimurium TA98 at 5 to 230 uM measured after 90 mins in absence of rat liver S9 fraction by Ames test; format: toxicity; settings: salmonella enterica subsp. enterica serovar typhimurium, 1.5 h, dose 5-230 µM

- inhibition (INH) [1]: Active
- inhibition [7]: inactive
- fold change (FC) [8]: > 6
- fold change (FC) [9]: > 9
- IC50 (Histone deacetylase 8): 0.49 µM
- Kapp (Histone deacetylase 8; human, 1 h): 0.4 µM
SMILES: CCN(CC)Cc1ccc(Cn2c(=O)c(OCc3ccc(C(=O)NO)cc3)c(-c3cccnc3)c3ccccc32)cc1
- Activity (HCT-116 [2]): Active
- Activity [3]: Non-Toxic
- IC50 (HCT-116 [4]): 8.4 µM
- Activity (U-937 [5]): 60%
- Activity (HCT-116 [6]): 10%
- IC50 (U-937 [10]): 45.5 µM
- Activity [11]: Non-Toxic
